# In ChEMBL document CHEMBL5678799 (Biochem J, 2009):
# Calls of active or inactive are those of the source. No cut-off for these calls is given here.
# Legend:
# [1] = tested on: HEK293; assay: Inhibition of PI3K in serum starved HEK293 cells expressing GST-tagged-AKT1 S473D mutant assessed as reduction in IGF1-stimulated AKT1 phosphorylation at Thr308 residue at 100 to 1000 nM incubated for 20 mins by immunoblot analysis; format: cell-based; details: Homo sapiens, dose 100-1000 nM
# Procedure, shortened: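 HEK-293 cells transfected with wild-type or S473D GST–Akt1. At 24 h, serum-starved 16 h, pretreated 30 min with inhibitor, then stimulated with IGF-1 for 20 min. Lysates immunoblotted for Thr308 phosphorylation. Three separate experiments.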
# [2] = molecular target: mTORC2 (Homo sapiens) (UniProt P42345+Q6R327+Q9BVC4+Q9BPZ7); details: HEK293, dose 30-1000 nM, time 30.0 min
# [3] = molecular target: Insulin-like growth factor 1 receptor (Homo sapiens) (UniProt P08069); assay: Inhibition of recombinant human N-terminal His6-tagged IGF1R (954 to 1367 residues) expressed in baculovirus infected Sf21 cells assessed as remaining activity at 10 uM using KKKSPGEYVNIEFG as substrate incubated for 30 mins in presence of [gamma-33P]ATP by filter binding method relative to control
# Procedure, shortened: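 Radiometric kinase panel run robotically at room temperature (21 °C) for 30 min, linear in time and enzyme. […] Activity is expressed as percent of control without compound, from triplicate determinations ± S.D.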
# [4] = molecular target: T1, mTORC1 (Homo sapiens) (UniProt P42345+Q8N122+Q9BVC4); details: HEK293, dose 30-1000 nM, time 30.0 min
# [5] = tested on: MEF; assay: Induction of cell cycle arrest in MEF cells assessed as accumulation at S phase at 3 uM incubated for 1 to 3 days by propidium iodide staining based flow cytometric analysis (reference value: 61.5 +/- 0.78%); format: toxicity; details: mouse, time 1-3 day
# [6] = molecular target: Protein kinase C zeta type (Homo sapiens) (UniProt Q05513); assay: Inhibition of recombinant human N-terminal His6-tagged PKCzeta (2 to 592 residues) expressed in baculovirus infected Sf21 cells assessed as remaining activity at 1 uM using ERMRPRKRQGSVRRV as substrate incubated for 30 mins in presence of [gamma-33P]ATP by filter binding method relative to control
# [7] = tested on: MEF; assay: Induction of cell cycle arrest in MEF cells assessed as accumulation at G2 phase at 3 uM incubated for 1 to 3 days by propidium iodide staining based flow cytometric analysis (reference value: 15.4 +/- 2.04%); format: toxicity; details: mouse, time 1-3 day
# [8] = molecular target: Ribosomal protein S6 kinase alpha-5 (Homo sapiens) (UniProt O75582); assay: Inhibition of recombinant human His6-tagged MSK1 (2 to 802 residues) expressed in baculovirus infected Sf21 cells assessed as remaining activity at 1 uM using GRPRTSSFAEGKK as substrate incubated for 30 mins in presence of [gamma-33P]ATP by filter binding method relative to control
# Procedure, shortened: (§1)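 Robotic radiometric panel assay, 30 min at room temperature (21 °C), with 10 mM magnesium acetate. […] Compound at 1 or 10 µM. Residual activity expressed relative to compound-free control; triplicate average ± S.D.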
# [9] = molecular target: Ribosomal protein S6 kinase alpha-3 (Homo sapiens) (UniProt P51812); assay: Inhibition of recombinant human N-terminal His6-tagged RSK2 (2 to 740 residues) expressed in baculovirus infected Sf21 cells assessed as remaining activity at 10 uM using KKLNRTLSVA as substrate incubated for 30 mins in presence of [gamma-33P]ATP by filter binding method relative to control
# Procedure, shortened: (§2)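 Assays ran 30 min at 21 °C, robotically and in the linear range. Remaining activity is given relative to incubations lacking compound, as the average of triplicate determinations ± S.D.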
# [10] = molecular target: Casein kinase II subunit alpha (Homo sapiens) (UniProt P68400); assay: Inhibition of recombinant human N-terminal His6-tagged CK2alpha1 (2 to 391 residues) expressed in Escherichia coli assessed as remaining activity at 10 uM using RRRDDDSDDD as substrate incubated for 30 mins in presence of [gamma-33P]ATP by filter binding method relative to control
# Procedure, shortened: (§3)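 Radiometric panel assay run robotically at 21 °C for 30 min, linear in time and enzyme. […] Activity is expressed as percentage of the compound-omitted control, averaged from triplicates ± S.D.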
# [11] = molecular target: T1, mTORC1 (Homo sapiens); details: HEK293, dose 30-1000 nM, time 30.0 min; remark: listed apart in the source
# [12] = molecular target: Mitogen-activated protein kinase 8 (Homo sapiens) (UniProt P45983); assay: Inhibition of recombinant human His6-tagged JNK1alpha1 (1 to 384 residues) expressed in baculovirus infected Sf21 cells assessed as remaining activity at 10 uM using ATF2 as substrate incubated for 30 mins in presence of [gamma-33P]ATP by filter binding method relative to control; procedure, shortened: as §1
# [13] = molecular target: Tyrosine-protein kinase Yes (Homo sapiens) (UniProt P07947); assay: Inhibition of recombinant human N-terminal His6-tagged YES1 (1 to 543 residues) expressed in baculovirus infected Sf21 cells assessed as remaining activity at 10 uM using Poly(Glu,Tyr) as substrate incubated for 30 mins in presence of [gamma-33P]ATP by filter binding assay relative to control; procedure, shortened: as §3
# [14] = molecular target: Dual specificity tyrosine-phosphorylation-regulated kinase 1A (Homo sapiens) (UniProt Q13627); assay: Inhibition of recombinant human N-terminal GST-tagged DYRK1A (1 to 502 residues) expressed in Escherichia coli assessed as remaining activity at 1 uM using KKISGRLSPIMTEQ as substrate incubated for 30 mins in presence of [gamma-33P]ATP by filter binding method relative to control
# Procedure, shortened: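 Run robotically for 30 min at 21 °C under linear conditions. Compound at 1 or 10 µM. Percentage activity remaining versus control without compound, triplicate mean ± S.D.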
# [15] = molecular target: T1, mTORC1 (Homo sapiens); details: HEK293, dose 30.0 nM, time 30.0 min
# [16] = molecular target: Casein kinase I isoform delta (Homo sapiens) (UniProt P48730); assay: Inhibition of recombinant human N-terminal GST-tagged CK1delta (1 to 415 residues) expressed in Escherichia coli assessed as remaining activity at 1 uM using RRKDLHDDEEDEAMSITA as substrate incubated for 30 mins in presence of [gamma-33P]ATP by filter binding method relative to control; procedure, shortened: as §1
# [17] = molecular target: SRSF protein kinase 1 (Homo sapiens) (UniProt Q96SB4); assay: Inhibition of recombinant human N-terminal GST-tagged SRPK1 (2 to 654 residues) expressed in Escherichia coli assessed as remaining activity at 1 uM using RSRSRSRSRSRSRSR as substrate incubated for 30 mins in presence of [gamma-33P]ATP by filter binding assay relative to control
# Procedure, shortened: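 Incubation was 30 min at room temperature (21 °C) under conditions linear with time and enzyme amount. Activity is reported as percent of control lacking compound, triplicate mean ± S.D.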
# [18] = molecular target: Ribosomal protein S6 kinase alpha-3 (Homo sapiens) (UniProt P51812); assay: Inhibition of recombinant human N-terminal His6-tagged RSK2 (2 to 740 residues) expressed in baculovirus infected Sf21 cells assessed as remaining activity at 1 uM using KKLNRTLSVA as substrate incubated for 30 mins in presence of [gamma-33P]ATP by filter binding method relative to control; procedure, shortened: as §2
# Sequence of Ribosomal protein S6 kinase alpha-3 (Homo sapiens) (P51812 whole entry, the tested form may be a part): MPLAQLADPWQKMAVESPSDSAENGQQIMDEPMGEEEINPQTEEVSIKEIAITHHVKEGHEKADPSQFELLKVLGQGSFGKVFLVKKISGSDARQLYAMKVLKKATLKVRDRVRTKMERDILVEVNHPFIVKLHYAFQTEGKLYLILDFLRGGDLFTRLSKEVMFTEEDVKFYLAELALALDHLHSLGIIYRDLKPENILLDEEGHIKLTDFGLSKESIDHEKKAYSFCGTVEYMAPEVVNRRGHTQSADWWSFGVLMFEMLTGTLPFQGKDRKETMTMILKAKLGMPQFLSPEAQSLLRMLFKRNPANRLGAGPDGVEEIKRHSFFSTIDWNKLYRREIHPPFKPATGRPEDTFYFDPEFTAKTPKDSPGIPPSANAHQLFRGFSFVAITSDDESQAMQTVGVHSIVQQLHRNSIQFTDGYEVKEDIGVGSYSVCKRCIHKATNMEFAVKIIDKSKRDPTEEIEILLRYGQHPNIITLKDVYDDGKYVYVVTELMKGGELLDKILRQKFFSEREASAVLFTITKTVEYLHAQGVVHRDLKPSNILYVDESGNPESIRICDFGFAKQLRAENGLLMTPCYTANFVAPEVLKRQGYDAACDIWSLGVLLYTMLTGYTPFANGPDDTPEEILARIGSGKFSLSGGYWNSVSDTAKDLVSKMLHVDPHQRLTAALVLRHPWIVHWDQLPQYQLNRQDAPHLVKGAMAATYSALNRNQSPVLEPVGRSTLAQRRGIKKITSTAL
# Sequence of Protein kinase C zeta type (Homo sapiens) (Q05513 whole entry, the tested form may be a part): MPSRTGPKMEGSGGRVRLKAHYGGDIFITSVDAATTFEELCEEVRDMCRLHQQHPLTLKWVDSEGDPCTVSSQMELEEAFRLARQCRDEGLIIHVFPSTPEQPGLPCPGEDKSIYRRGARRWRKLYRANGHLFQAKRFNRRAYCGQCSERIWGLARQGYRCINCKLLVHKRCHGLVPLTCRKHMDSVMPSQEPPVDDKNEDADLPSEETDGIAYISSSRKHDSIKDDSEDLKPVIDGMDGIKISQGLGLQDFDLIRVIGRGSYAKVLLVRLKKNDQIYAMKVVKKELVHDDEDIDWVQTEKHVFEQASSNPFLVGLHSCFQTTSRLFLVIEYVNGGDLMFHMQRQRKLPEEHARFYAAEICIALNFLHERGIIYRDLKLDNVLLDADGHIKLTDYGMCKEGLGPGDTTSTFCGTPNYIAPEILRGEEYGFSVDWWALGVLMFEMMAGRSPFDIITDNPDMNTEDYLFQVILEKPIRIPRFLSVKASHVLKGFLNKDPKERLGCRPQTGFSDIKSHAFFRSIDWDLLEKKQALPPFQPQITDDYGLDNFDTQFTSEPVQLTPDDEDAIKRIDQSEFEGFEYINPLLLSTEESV
# Sequence of Insulin-like growth factor 1 receptor (Homo sapiens) (P08069 31-736 limits assumed): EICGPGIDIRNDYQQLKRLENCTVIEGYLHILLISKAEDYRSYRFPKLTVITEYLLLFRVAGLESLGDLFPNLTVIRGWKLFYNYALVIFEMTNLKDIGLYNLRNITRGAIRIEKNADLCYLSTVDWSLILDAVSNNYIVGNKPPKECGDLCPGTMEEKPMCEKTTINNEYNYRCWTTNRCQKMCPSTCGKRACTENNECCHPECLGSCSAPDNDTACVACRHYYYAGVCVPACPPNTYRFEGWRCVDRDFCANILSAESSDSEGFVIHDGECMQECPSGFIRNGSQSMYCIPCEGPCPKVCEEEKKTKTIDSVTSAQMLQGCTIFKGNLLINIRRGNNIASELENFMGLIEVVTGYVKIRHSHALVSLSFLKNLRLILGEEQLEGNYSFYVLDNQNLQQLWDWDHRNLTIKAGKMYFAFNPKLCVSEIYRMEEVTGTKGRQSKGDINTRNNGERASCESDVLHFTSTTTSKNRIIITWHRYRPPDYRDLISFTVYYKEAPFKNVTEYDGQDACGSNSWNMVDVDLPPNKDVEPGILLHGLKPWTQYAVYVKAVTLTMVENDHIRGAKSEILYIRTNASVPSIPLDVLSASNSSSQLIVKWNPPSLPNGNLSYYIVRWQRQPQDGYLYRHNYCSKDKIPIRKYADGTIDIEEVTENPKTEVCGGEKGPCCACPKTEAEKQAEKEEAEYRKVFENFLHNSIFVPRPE
# Sequence of Insulin-like growth factor 1 receptor (Homo sapiens) (P08069 741-1367 limits assumed): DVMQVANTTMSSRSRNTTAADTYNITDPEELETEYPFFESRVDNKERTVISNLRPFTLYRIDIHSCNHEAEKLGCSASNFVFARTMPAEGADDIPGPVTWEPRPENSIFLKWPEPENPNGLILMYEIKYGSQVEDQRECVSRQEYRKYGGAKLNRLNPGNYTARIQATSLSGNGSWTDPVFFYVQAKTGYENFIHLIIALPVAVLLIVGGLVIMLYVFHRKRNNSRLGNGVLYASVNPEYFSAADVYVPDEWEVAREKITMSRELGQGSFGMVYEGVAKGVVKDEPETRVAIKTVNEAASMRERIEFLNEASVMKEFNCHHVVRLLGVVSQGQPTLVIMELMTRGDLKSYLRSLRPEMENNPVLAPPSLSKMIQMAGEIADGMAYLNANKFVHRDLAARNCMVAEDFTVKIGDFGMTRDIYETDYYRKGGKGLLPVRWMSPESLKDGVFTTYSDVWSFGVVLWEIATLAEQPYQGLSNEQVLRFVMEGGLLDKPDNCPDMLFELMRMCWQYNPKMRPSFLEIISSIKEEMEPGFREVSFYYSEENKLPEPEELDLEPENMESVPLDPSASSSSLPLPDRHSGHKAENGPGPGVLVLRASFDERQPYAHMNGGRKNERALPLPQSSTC
# Sequence of Casein kinase I isoform delta (Homo sapiens) (P48730 whole entry, looked up, the tested form may be a part, canonical isoform): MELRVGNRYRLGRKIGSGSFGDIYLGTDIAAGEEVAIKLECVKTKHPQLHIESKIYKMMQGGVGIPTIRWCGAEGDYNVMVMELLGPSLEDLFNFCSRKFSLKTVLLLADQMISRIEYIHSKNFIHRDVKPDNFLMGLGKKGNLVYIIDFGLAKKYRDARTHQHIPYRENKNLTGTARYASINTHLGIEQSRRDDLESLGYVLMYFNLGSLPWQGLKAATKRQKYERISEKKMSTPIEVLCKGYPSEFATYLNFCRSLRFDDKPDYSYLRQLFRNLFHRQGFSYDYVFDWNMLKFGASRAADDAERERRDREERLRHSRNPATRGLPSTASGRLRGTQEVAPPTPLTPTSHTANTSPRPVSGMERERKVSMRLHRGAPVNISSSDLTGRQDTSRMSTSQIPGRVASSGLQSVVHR
# Sequence of Casein kinase II subunit alpha (Homo sapiens) (P68400 whole entry, looked up, the tested form may be a part): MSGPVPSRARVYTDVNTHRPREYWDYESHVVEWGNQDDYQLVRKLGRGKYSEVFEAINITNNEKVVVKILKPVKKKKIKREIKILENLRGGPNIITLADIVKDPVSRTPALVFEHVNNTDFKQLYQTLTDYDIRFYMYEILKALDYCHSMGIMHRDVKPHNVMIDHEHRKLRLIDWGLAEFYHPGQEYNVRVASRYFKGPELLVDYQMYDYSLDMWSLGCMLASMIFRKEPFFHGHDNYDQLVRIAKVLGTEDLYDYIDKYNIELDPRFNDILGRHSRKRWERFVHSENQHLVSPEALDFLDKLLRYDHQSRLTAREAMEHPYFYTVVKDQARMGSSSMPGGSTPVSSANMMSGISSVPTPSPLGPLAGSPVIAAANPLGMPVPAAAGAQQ
# Sequence of Ribosomal protein S6 kinase alpha-5 (Homo sapiens) (O75582 whole entry, looked up, the tested form may be a part): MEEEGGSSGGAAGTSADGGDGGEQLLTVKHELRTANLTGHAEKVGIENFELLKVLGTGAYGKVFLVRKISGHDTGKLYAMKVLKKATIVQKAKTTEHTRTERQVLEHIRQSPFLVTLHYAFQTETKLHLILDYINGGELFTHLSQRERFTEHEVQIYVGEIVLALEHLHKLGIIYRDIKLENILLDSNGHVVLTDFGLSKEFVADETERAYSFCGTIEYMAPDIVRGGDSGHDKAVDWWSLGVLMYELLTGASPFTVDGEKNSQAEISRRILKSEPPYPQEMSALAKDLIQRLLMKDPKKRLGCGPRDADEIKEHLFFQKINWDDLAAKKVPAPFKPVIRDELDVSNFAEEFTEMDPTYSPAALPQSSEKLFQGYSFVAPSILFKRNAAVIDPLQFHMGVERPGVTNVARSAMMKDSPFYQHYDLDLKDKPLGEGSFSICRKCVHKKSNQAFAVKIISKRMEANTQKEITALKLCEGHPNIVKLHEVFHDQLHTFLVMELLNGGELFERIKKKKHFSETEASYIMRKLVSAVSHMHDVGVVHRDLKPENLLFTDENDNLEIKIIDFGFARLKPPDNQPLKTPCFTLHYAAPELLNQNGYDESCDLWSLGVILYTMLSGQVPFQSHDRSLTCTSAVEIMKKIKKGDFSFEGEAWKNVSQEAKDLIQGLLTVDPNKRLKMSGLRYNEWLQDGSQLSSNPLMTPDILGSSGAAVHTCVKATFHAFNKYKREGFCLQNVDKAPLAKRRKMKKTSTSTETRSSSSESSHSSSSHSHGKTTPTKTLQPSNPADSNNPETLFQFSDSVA
# Sequence of SRSF protein kinase 1 (Homo sapiens) (Q96SB4 whole entry, the tested form may be a part): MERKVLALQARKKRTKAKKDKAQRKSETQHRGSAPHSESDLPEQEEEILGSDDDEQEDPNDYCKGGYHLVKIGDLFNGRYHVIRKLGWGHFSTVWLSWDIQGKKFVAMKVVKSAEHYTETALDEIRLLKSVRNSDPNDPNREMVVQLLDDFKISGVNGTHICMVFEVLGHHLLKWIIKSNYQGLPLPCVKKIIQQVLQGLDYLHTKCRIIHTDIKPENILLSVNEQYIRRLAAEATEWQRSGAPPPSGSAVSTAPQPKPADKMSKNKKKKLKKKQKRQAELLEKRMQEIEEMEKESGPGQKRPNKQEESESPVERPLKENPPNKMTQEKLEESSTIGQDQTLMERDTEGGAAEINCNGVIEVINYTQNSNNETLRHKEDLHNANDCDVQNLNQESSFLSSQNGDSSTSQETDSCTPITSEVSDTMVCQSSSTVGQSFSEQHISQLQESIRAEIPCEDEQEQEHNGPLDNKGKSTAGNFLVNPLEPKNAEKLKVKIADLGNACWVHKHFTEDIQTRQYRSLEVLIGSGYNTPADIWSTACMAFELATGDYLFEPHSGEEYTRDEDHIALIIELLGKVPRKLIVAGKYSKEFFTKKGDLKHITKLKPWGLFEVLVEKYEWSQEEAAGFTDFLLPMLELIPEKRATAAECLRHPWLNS
smiles,measurement,setting,value
COc1ccc(-c2ccc3c(N4CCOCC4)nc(N4C[C@@H](C)O[C@@H](C)C4)nc3n2)cc1CO [Ku-0063794],inhibition,[1],inactive
same,inhibition,[2],Active
same,Activity,[3],89%
same,inhibition,[4],Dose-Dependent Effect
same,Activity,[5],46.9%
same,Activity,[6],87%
same,Activity,[7],9.4%
same,Activity,[8],101%
same,Activity,[9],104%
same,Activity,[10],85%
same,inhibition,[11],Active
same,Activity,[12],93%
same,Activity,[13],90%
same,Activity,[14],94%
same,inhibition,[15],Active
same,Activity,[16],112%
same,Activity,[17],101%
same,Activity,[18],103%
